Laboratory results reported in PubChem BioAssay.
Calls of active or inactive are those of the source.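 Rule for the calls, unless noted: active = viability at or under a set limit in both replicates, limit being median viability minus 3 SD (cut at about 48% in these data, passing the limit was not always enough); inconclusive = at or under the limit in just one replicate; inactive = at or above the limit in both replicates.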

Assays:
[1] = reduced viability of SK-BR-3 breast cancer cells – cell-based, 24 h, human, pilot screen (AID 572;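 active = viability at or below 10% of carrier control in both of two separate runs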;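 note: compound exposure lasted between 18 and 24 h rather than exactly 24 h; 100% = carrier-treated control wells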); conditions: SK-BR-3 viability, CellTiter-Glo luminescence, at 10 µM, stronger effect = lower value
[2] = HUVEC growth inhibition – cell-based, human, primary screen (AID 575;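 active = viability at or below 30% in both replicate assays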;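 note: 100% = median of untreated cell wells with 0.1% DMSO on each plate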); conditions: HUVEC proliferation, CellTiter-Glo luminescence, 72 h; at 10 µM; stronger effect = lower value
Procedure, shortened: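 Assay system: Primary human umbilical vein endothelial cells | Quantity: 1250 cells per well | Medium: Supplemented EBM, 2% fetal bovine serum | Detection: CellTiter-Glo luminescence measuring cellular ATP | Read-out: % viability vs DMSO wells | Plate: Collagen-coated 384-well format | Times: 72 h exposure, 37 °C, 5% CO2, 30 min RT equilibration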

[3] = H69AR cell proliferation blockers – human, duplicate replicates, primary screen (AID 580); conditions: H69AR lung tumor cells viability, ATP luminescence, 72 h; at 10 µM; stronger effect = lower value;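 note: 100% = mean luminescence of untreated wells and 0% = no signal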
[4] = MRP1 drug-resistance reversers in H69AR cells – cell-based, doxorubicin co-treatment, pilot screen (AID 601;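 active = viability loss from added drug above about 55%, and viability with drug at most 40%, in both replicates, limit read from the data, passing the limit was not always enough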); conditions: CellTiter-Glo, 72 h, at 10 µM; for differential viability (reversal): stronger effect = higher value
[5] = yeast transport mutant growth inhibition pilot in 384-well plates, post-Golgi transport modulator project (AID 636; in the data active = inhibition above about 31%); conditions: absorbance 615 nm, about 18 h, stronger effect = higher value
[6] = growth suppression of yeast trafficking mutant, preliminary HTS, modulators of trafficking downstream of Golgi apparatus project, 1536-format plate, OD 615 nm (AID 637; in the data active = inhibition above about 30%); conditions: yeast transport mutant growth, absorbance 615 nm, 18 h; stronger effect = higher value
[7] = H69AR cells + 2 uM doxorubicin, measured here: viability with 2 uM doxorubicin, stronger effect = lower value
[8] = H69AR cells, compound alone cytotoxicity

Row | SMILES | viability [1] | viability [2] | viability [3] | differential viability (reversal) ([4]; H69AR cells + 2 uM doxorubicin) | viability [4, 7] [%] | viability [4, 8] [%] | inhibition [5] | inhibition [6]
1 | O=C(CSc1nc2ccccc2o1)NC(=O)NCc1ccco1 | 92% (inactive) | 96.3% (inactive) | 89.3% (inactive) | 3.28% (inactive) | 86.1 | 89.3 | -3.51% (inactive) | -1.27% (inactive)
2 | C=CCC1(O)C(=O)Nc2ccccc21 (centres undefined) | 93% (inactive) | 108% (inactive) | 98.2% (inactive) | 18.9% (inactive) | 79.4 | 98.2 | -5.2% (inactive) | 1.82% (inactive)
3 | COc1ccc(CCNC(=O)CCN2C(=O)C3CC=CCC3C2=O)cc1OC (centres undefined) | 103% (inactive) | 91.9% (inactive) | 105% (inactive) | 12% (inactive) | 92.8 | 105 | -2.08% (inactive) | -1.97% (inactive)
4 | O=C(NCc1cccs1)c1cc2c(s1)CS(=O)(=O)C2 | 116% (inactive) | 101% (inactive) | 98.1% (inactive) | 4.27% (inactive) | 93.8 | 98.1 | -4% (inactive) | -1.64% (inactive)
5 | CCn1nnnc1SCC(=O)Nc1nc(-c2cccs2)cs1 | 110% (inactive) | 83.8% (inactive) | 86.5% (inactive) | 18.2% (inactive) | 68.3 | 86.5 | -11% (inactive) | 3.87% (inactive)
6 | CCN1CCN(C(=O)N[C@@H](C(=O)N[C@@H]2C(=O)N3[C@@H]2SC(C)(C)[C@@H]3C(=O)O)c2ccccc2)C(=O)C1=O | 96% (inactive) | 84.1% (inactive) | 91.5% (inactive) | -13.4% (inactive) | 105 | 91.5 | -0.39% (inactive) | 6.33% (inactive)
7 | c1ccc2c(NC3CCCC3)nnc(NC3CCCC3)c2c1 | 60% (inactive) | 83.1% (inactive) | 91.4% (inactive) | 1.81% (inactive) | 89.6 | 91.4 | -0.92% (inactive) | -7.46% (inactive)
8 | COc1ccc(CCN(C)CCCC(C#N)(c2cc(OC)c(OC)c(OC)c2)C(C)C)cc1OC (centres undefined) | 85% (inactive) | 64.6% (inactive) | 95.6% (inactive) | -5.51% (inactive) | 101 | 95.6 | 5.71% (inactive) | -1.17% (inactive)
9 | O=C(CN1CCCN(S(=O)(=O)c2ccc(Br)cc2)CC1)Nc1ccc2c(c1)OCO2 | 91% (inactive) | 75% (inactive) | 6.58% (active) | -10.3% (inactive) | 16.9 | 6.58 | -0.52% (inactive) | 3.77% (inactive)
10 | CCCC(CCC)C(=O)NCCN1CCOCC1 | 118% (inactive) | 85% (inactive) | 96.8% (inactive) | 10.2% (inactive) | 86.6 | 96.8 | -2.34% (inactive) | 4.92% (inactive)
11 | CCc1ccc2[nH]c(=O)c(C(c3nnnn3CC3CCCO3)N3CCN4CCCC4C3)cc2c1 (centres undefined) | 100% (inactive) | 109% (inactive) | 105% (inactive) | 14.1% (inactive) | 91.1 | 105 | -3.2% (inactive) | -2.55% (inactive)
12 | COC(=O)c1ccc2c(c1)nc(C)n2CCO | 104% (inactive) | 118% (inactive) | 99.4% (inactive) | 9.26% (inactive) | 90.1 | 99.4 | -3.78% (inactive) | -2% (inactive)
13 | Cn1c(=O)c2c(ncn2CCO)n(C)c1=O | 119% (inactive) | 91% (inactive) | 100% (inactive) | 7.42% (inactive) | 93 | 100 | 0% (inactive) | 0.67% (inactive)
14 | CCSc1nc(N)c(C#N)c(-c2ccccc2Cl)c1C#N | 105% (inactive) | 96.1% (inactive) | 75.9% (inactive) | -3% (inactive) | 78.9 | 75.9 | 0.14% (inactive) | 0% (inactive)
15 | CC1(C)CC(=O)C=C(NC2CCS(=O)(=O)C2)C1 (centres undefined) | 97% (inactive) | 107% (inactive) | 91.3% (inactive) | -0.825% (inactive) | 92.2 | 91.3 | 0% (inactive) | 6.89% (inactive)
16 | CCc1nnc(SCC(=O)NC2CCCCC2)nc1CC | 94% (inactive) | 92.5% (inactive) | 97.9% (inactive) | 13.1% (inactive) | 84.8 | 97.9 | -4.29% (inactive) | -7.7% (inactive)
17 | c1cc2c(cc1C1CCCN1)OCCCO2 (centres undefined) | 103% (inactive) | 113% (inactive) | 91.6% (inactive) | -7.94% (inactive) | 99.5 | 91.6 | -5.21% (inactive) | 2% (inactive)
18 | COc1cc(C(=O)OCc2cc3ccccc3[nH]c2=O)cc(OC)c1OC | 117% (inactive) | 68.6% (inactive) | 82.4% (inactive) | 11.3% (inactive) | 71.1 | 82.4 | -2.8% (inactive) | -2.91% (inactive)
